Results gathered from unrelated publications.
Target: SRSF protein kinase 3 (SRPK3, Homo sapiens, UniProt Q9UPE1)

O=C(Nc1c[nH]nc1C(=O)NC1CCNCC1)c1cc(F)cc(F)c1  remaining binding (binding, competition with immobilised ligand; 1 µM): 88%
COc1ncc2cc3ccccc3nc2c1C#N  remaining binding (cell-free assay, competition with immobilised ligand; 5 µM): 98%
O=C(c1ccc(Nc2ncc(Cl)c(-c3cc4ccccc4s3)n2)cc1)N1CCC(N2CCCC2)CC1  remaining binding (binding, competition with immobilised ligand; 1 µM): 100%
N#Cc1ccccc1CSc1nnc2c(n1)[nH]c1ccccc12  remaining binding (binding, competition with immobilised ligand; 10 µM): 75%
CN(c1nccc(-c2cnn3ncccc23)n1)C1CC1  remaining binding (binding; 1 µM): 83%
CCCOc1ccc([C@@H]2[C@@H](C(=O)O)[C@H](c3ccc4c(c3)OCO4)CN2CC(=O)Nc2c(CC)cccc2CC)cc1  remaining binding (cell-free assay, competition with immobilised ligand; 1 µM): 93%
C[C@H]1CCN(c2nccc(-c3cnn4ncccc34)n2)C1  remaining binding (binding; 1 µM): 68%
COc1ccc2c(O[C@@H]3C[C@H]4C(=O)N[C@]5(C(=O)O)CC5/C=C\CCCCC[C@H](NC(=O)OC5CCCC5)C(=O)N4C3)cc(-c3csc(NC(=O)C(C)C)n3)nc2c1C (stereo partly drawn)  remaining binding (cell-free assay, competition with immobilised ligand; 1 µM): 57%
c1cncc(-c2cccc(Nc3nccc(NC4CCCCC4)n3)c2)c1  remaining binding (binding, competition with immobilised ligand; 10 µM): 55%
Cc1c(NC(=O)c2cc(C(N)=O)nc3cc(F)ccc23)c(C(F)(F)F)nn1Cc1ccc(C#N)cc1  remaining binding (cell-free assay, competition with immobilised ligand; 1 µM): 100%
O=C(NCCCN1CCOCC1)c1ccc(Nc2nccc(-c3cc4ccccc4s3)n2)cc1  remaining binding (binding, competition with immobilised ligand; 1 µM): 99%
N[C@@H]1CCN(c2nccc(-c3cnn4ncccc34)n2)C1  remaining binding (binding; 1 µM): 81%
COc1cnc(Nc2cccc(S(N)(=O)=O)c2)nc1N1CCN(c2ccccc2)CC1  remaining binding (binding, competition with immobilised ligand; 1 µM): 95%
c1cnn2ncc(-c3ccnc(N4CCC45COC5)n3)c2c1  remaining binding (binding; 1 µM): 66%
CC(=O)N1CCC(c2ccc(C(=O)NC3=NCCN3)cc2C(F)(F)F)CC1  remaining binding (cell-free assay, competition with immobilised ligand; 1 µM): 100%
Nc1ncc2c(n1)-c1c([nH]c3ccc(C#CC4CC4)cc13)CCCC2  remaining binding (binding, competition with immobilised ligand; 1 µM): 90%
COc1ccnn2ncc(-c3ccnc(N(C)C)n3)c12  remaining binding (binding; 1 µM): 67%
C[C@@H]1CN(c2ccc3ncc(-c4ccc5[nH]nc(C6CC6)c5c4)n3n2)C[C@H](C)O1  remaining binding (binding, competition with immobilised ligand; 50 nM): 97%
CCCCN(CCCC)C(=O)CN1C[C@@H](c2cc(OC)c3c(c2)OCO3)[C@H](C(=O)O)[C@H]1CC(C)(C)CCC  remaining binding (cell-free assay, competition with immobilised ligand; 1 µM): 100%
CN(C)c1ncc(F)c(-c2cnn3ncccc23)n1  remaining binding (binding; 1 µM): 100%
CS(=O)(=O)N1CCCC(NC(=O)[C@H](CCC2CCCCC2)NC(=O)c2ccc(CNC(=O)c3cnc4ccccn34)cc2)C1 (stereo partly drawn)  remaining binding (cell-free assay, competition with immobilised ligand; 0.1 µM): 100%
O=C(NCCCN1CCOCC1)c1ccc(Nc2ncc(Cl)c(-c3ccc(Cl)s3)n2)cc1  remaining binding (binding, competition with immobilised ligand; 1 µM): 100%
C[C@@H]1CN(c2cc(-c3n[nH]c4ccc(OC5(C)CC5)cc34)ncn2)C[C@H](C)O1  remaining binding (cell-free assay, competition with immobilised ligand; 0.1 µM): 100%
COc1cnc(Nc2cccc(S(N)(=O)=O)c2)nc1N1CCN(c2ccccc2)C(=O)C1  remaining binding (binding, competition with immobilised ligand; 1 µM): 79%
